Results published in the EternaBench riboswitch data.

Test system: MS2 coat protein
Assay: apparent Kd, MS2 coat protein; higher = weaker binding; RNA-MaP array; FMN 200 µM where present
Procedure, shortened: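 Stalled E. coli RNA polymerase transcribed the designs on Illumina sequencing-chip clusters. SNAP-549-labelled MS2 coat protein was titrated from 0.7 or 1.5 nM, doubling to 3 µM, without and then with constant ligand, in 100 mM Tris-HCl pH 7.5, 80 mM KCl, 4 mM MgCl2, BSA, DTT, yeast tRNA and Tween-20. Per-cluster binding curves were fitted to green signal normalised to red-channel RNA signal and control-cluster median Fmax. The apparent Kd is the median of the filtered fits.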

[1] = designed as: ON switch for flavin mononucleotide, no ligand
[2] = ligand present: flavin mononucleotide, designed as: ON switch for flavin mononucleotide
[3] = designed as: OFF switch for flavin mononucleotide, no ligand
[4] = ligand present: flavin mononucleotide, designed as: OFF switch for flavin mononucleotide

Sequence	apparent Kd [1] [µM]	apparent Kd [2] [µM]	apparent Kd [3] [µM]	apparent Kd [4] [µM]
UUUAGUUGCGGGCAGGAUAUGUAUUAAAAUACAUGAGGAUCACCCAUGUGCGGGUAUAACACCCGACAGAAGGGCCAAUCGCGAC	0.322	0.0333	–	–
AAGGGUAGGCAGGAUAUCCAGGUCGACACCGCGGGAGAAGGGCUUACAUGAGGAUCACCCAUGUAGGGUGCGAU	–	–	0.177	0.129
AAACUGGAGGACAAGGAUAUGUGCUCUACGACAUGAGGAUCACCCAUGUGAGACGUAGUAGUGAAACAGAAGGUGUCCUAUUGUA	0.0201	0.0116	–	–
AUCAGCUUGACAGGAUAUACAUGUCAGCGAAAGCUGACAAUCUUAAUAACAUGAGGAUCACCCAUGUAGAAGGGUCGAGCUGAU	–	–	0.0181	0.0324
AGGUGUAGAGGAUAUCGAGUUCUUUACAUGAGGAUCACCCAUGUCCUGGGCACCCAGGACUGAGAAGGCUACACCA	–	–	0.478	0.18
UAUUACCUAGGAUAUACAUGAGGAUCACCCAUGUCACGGGUCAACUUGUCCUAUGCGUGUAGAAGGAGGGACCC	–	–	0.0198	0.0213
AGUGUCAUCGAGAAGGCCUCAACAUGAGGAUCACCCAUGUUGCAAAAUGGGAGGAUAUCGCGCGCAAAACUACGUUUCGUAGCA	0.0305	0.0114	–	–
UUAGCAACAUGAGGAUCACCCAUGUAGGAUAUCGCUAUUGUAAUCAUGAAACAUGAUUACAAUAGCGAGAAGGACAUAUGCUAC	–	–	0.0112	0.0121
GUUAUUUAUGUAGGAUAUGCGAGGCGAGCCUAAGCAGAAGGACAUGAGGAUCACCCAUGUAUUGCGGUCUGCGUUCAGAUCGCU	–	–	0.0324	0.15
GGGUACUAGGGAGGAUAUGGGAAGAUACAUGAGGAUCACCCAUGUUUAAGAAUGCCGAGAGGCAACUAGAAGGCCCUAGUACCU	0.428	0.0197	–	–
GCCUCACAUGAGGAUCACCCAUGUCAGGAUAUAGGAGGCGAUAGAAAUCCUACCGCCGCUAGAAGGGACUGGCA	–	–	0.0398	0.0912
UUGGACGUCGUAGGAUAUGUAGGAUAUUCCUACAUGAGGAUCACCCAUGUUGAGAUGGAAGAAGGACAGAAGGACGAUGUCCAU	0.0253	0.00405	–	–
UAAUAAUAAUAAUAGCAGUUUACAUGAGGAUCACCCAUGUAUAAGGAUAUCGUCAGGAAUACUGACGAGAAGGUAUACAUCUGC	–	–	0.0203	0.0336
AAAUCGGUAGAGGAUAUUGUACAGGAAACGGUGCGAGAAGGUUGCACAUGAGGAUCACCCAUGUUUAGUUGCGA	–	–	0.0349	0.034
UUACAUACAAAGGUACAUGAGGAUCACCCAUGUUUGUUGGGAAGAAGGGUAACAAUACUACACAUACAGGAUAUUUCACAAACA	0.049	0.0354	–	–
UGCGGCGCGGGCCACCGCAGGGCCAGAAGGACAUGAGGAUCACCCAUGUGGCAGGACAGGGCGGUGUAGGAUAUGGCAGGCUGG	–	–	0.0167	0.0208
AAAAAACAAGGAUAUACGCAGGAGGGUUGUCUUAAUUUUUGACAUGAGGAUCACCCAUGUAGAAGGUGUUAAAA	–	–	0.237	0.507
UAAAAACAUGAGGAUCACCCAUGUGAGGAUAUCGAAAAAAAAAAAUUAAAAAAGGAAGCGAGAAGGUACGGGAU	–	–	0.0532	0.0496
AUUAAACAUGAGGAUCACCCAUGUGAGGAUAUGCAAAAAAAAUUAUAUUAAAAAAAAAGCAGAAGGCACAUAUA	–	–	0.0547	0.0946
AGCUACGUUUCGUAGCAGUGUCAUCGAGAAGGCUCAUAUACAUGAGGAUCACCCAUGUUUUCAUGGGAGGAUAUCGAUGAUACA	0.108	0.00876	–	–
GGUGCGUAUGUGAGGAUAUGCUGGUCCUUGGAUCGGCAGAAGGCACAUGAGGAUCACCCAUGUGGUGUCGUACU	–	–	0.3	0.0255
GGAAAGCGAGGAUAUACAUGAGGAUCACCCAUGUAAACAAACAAACAAACAAACAAAUGUAGAAGGCGCAAAAC	–	–	0.0439	0.043
GACCUACAUGAGGAUCACCCAUGUCAGGAUAUUUAACCGAUGUCACCCAUCGGUCCUUAGAGAAGGGAUGUGGC	–	–	0.015	0.0149
CCCGACUAGAAGUCGAUACGGAGGAGAAGGCGCCUCCUGGGUCCACAUGAGGAUCACCCAUGUGGCGAGGAUAUCCUCAGUUUU	–	–	0.0109	0.0966
GGAUAGGACAGAGGAUAUACGGCUAGGAGAUACUAGCUACUAUUCCUCACAUGAGGAUCACCCAUGUAGAAGGCUGUCCUAUCG	–	–	0.0176	0.14
AAUAAACAUGAGGAUCACCCAUGUCCCACCAGCCAAGGAUAUGGGCCCGCCGCACAGGUACCAGAAGGUGGCUGCC	0.165	0.0557	–	–
GCCAGGCAUGUAGGAUAUCCAUUGCGUCGCGAUGGAGAAGGGCAACACACAUGAGGAUCACCCAUGUGGUCACCCAUGUCGUGU	–	–	0.217	0.225
AAAACUCACGUAGGAUAUCAUUCCUUAAGGUAGUGAGAAGGACGUGACUACAUGUCCUAAAACAUGAGGAUCACCCAUGUAGGC	–	–	0.0335	0.0265
